Assays:
[1] = tested on: Mus musculus; assay: Biodistribution of radioactivity in normal mice (ICR) liver after 1 hour of intravenous injection of [125I]-16(IMPY); format: ADME, organism-based; settings: in vivo
How it was run: (§1)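 Male ICR mice, 2-3 months old, 20-30 g, under ether anesthesia, given 0.15 mL of 0.1% bovine serum albumin solution containing the [125I] tracer into the tail vein. Killed by cardiac excision at set times after injection. Organs removed and weighed, then gamma-counted. % dose per organ computed against diluted aliquots of the injected material.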

[2] = tested on: Mus musculus; assay: Biodistribution of radioactivity in normal mice (ICR) heart after 2 minutes of intravenous injection of [125I]-16(IMPY); format: ADME, organism-based; settings: in vivo; how it was run: as §1
[3] = tested on: Mus musculus; assay: Biodistribution of radioactivity in normal mice (ICR) brain after 1 hour of intravenous injection of [125I]-16(IMPY); format: ADME, organism-based; settings: in vivo; how it was run: as §1
[4] = tested on: Mus musculus; assay: Biodistribution of radioactivity in normal mice (ICR) muscle after 6 hours of intravenous injection of [125I]-16(IMPY); format: ADME, organism-based, Muscle tissue; settings: in vivo; how it was run: as §1
[5] = tested on: Mus musculus; assay: Biodistribution of radioactivity in normal mice (ICR) brain after 30 minutes of intravenous injection of [125I]-16(IMPY); format: ADME, organism-based; settings: in vivo, 0.5 h; how it was run: as §1
[6] = tested on: Mus musculus; assay: Biodistribution of radioactivity in normal mice (ICR) kidney after 24 hours of intravenous injection of [125I]-16(IMPY); format: ADME, organism-based; settings: in vivo; how it was run: as §1
[7] = tested on: Mus musculus; assay: Biodistribution of radioactivity in normal mice (ICR) spleen after 1 hour of intravenous injection of [125I]-16(IMPY); format: ADME, organism-based; settings: in vivo; how it was run: as §1
[8] = tested on: Mus musculus; assay: Biodistribution of radioactivity in normal mice (ICR) lung after 2 hours of intravenous injection of [125I]-16(IMPY); format: ADME, organism-based; settings: in vivo; how it was run: as §1
[9] = tested on: Mus musculus; assay: Biodistribution of radioactivity in normal mice blood after 2 hours of intravenous injection of [125I]-16(IMPY); format: ADME, organism-based; settings: in vivo; how it was run: as §1
[10] = tested on: Mus musculus; assay: Biodistribution of radioactivity in normal mice (ICR) brain after 2 hours of intravenous injection of [125I]-16(IMPY); format: ADME, organism-based; settings: in vivo; how it was run: as §1
[11] = tested on: Mus musculus; assay: Biodistribution of radioactivity in normal mice (ICR) brain after 6 hours of intravenous injection of [125I]-16(IMPY); format: ADME, organism-based; settings: in vivo; how it was run: as §1
[12] = tested on: Mus musculus; assay: Biodistribution of radioactivity in normal mice blood after 30 minutes of intravenous injection of [125I]-16(IMPY); format: ADME, organism-based; settings: in vivo, 0.5 h
How it was run: (§2)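 Male ICR mice (2-3 months old, 20-30 g) under ether anesthesia; 0.15 mL of 0.1% bovine serum albumin solution containing the iodine-125 tracer injected into the tail vein. Mice killed by cardiac excision at set times. Organs removed, weighed and gamma-counted. Percent dose per organ derived against diluted aliquots of the injectate.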

[13] = tested on: Mus musculus; assay: Biodistribution of radioactivity in normal mice (ICR) kidney after 2 hours of intravenous injection of [125I]-16(IMPY); format: ADME, organism-based; settings: in vivo; how it was run: as §1
[14] = tested on: Mus musculus; assay: Biodistribution of radioactivity in normal mice (ICR) muscle after 1 hr of intravenous injection of [125I]-16(IMPY); format: ADME, organism-based, Muscle tissue; settings: in vivo; how it was run: as §1
[15] = tested on: Mus musculus; assay: Biodistribution of radioactivity in normal mice (ICR) lung after 6 hours of intravenous injection of [125I]-16(IMPY); format: ADME, organism-based; settings: in vivo; how it was run: as §1
[16] = tested on: Mus musculus; assay: Biodistribution of radioactivity in normal mice (ICR) spleen after 6 hours of intravenous injection of [125I]-16(IMPY); format: ADME, organism-based; settings: in vivo; how it was run: as §1
[17] = tested on: Mus musculus; assay: Biodistribution of radioactivity in normal mice (ICR) heart after 1 hour of intravenous injection of [125I]-16(IMPY); format: ADME, organism-based; settings: in vivo; how it was run: as §1
[18] = tested on: Mus musculus; assay: Biodistribution of radioactivity in normal mice (ICR) lung after 30 minutes of intravenous injection of [125I]-16(IMPY); format: ADME, organism-based; settings: in vivo, 0.5 h; how it was run: as §1
[19] = tested on: Mus musculus; assay: Biodistribution of radioactivity in normal mice (ICR) lung after 24 hours of intravenous injection of [125I]-16(IMPY); format: ADME, organism-based; settings: in vivo; how it was run: as §1
[20] = tested on: Mus musculus; assay: Biodistribution of radioactivity in normal mice blood after 2 minutes of intravenous injection of [125I]-16(IMPY); format: ADME, organism-based; settings: in vivo; how it was run: as §2
[21] = tested on: Mus musculus; assay: Biodistribution of radioactivity in normal mice (ICR) liver after 6 hours of intravenous injection of [125I]-16(IMPY); format: ADME, organism-based; settings: in vivo; how it was run: as §1
[22] = tested on: Mus musculus; assay: Biodistribution of radioactivity in normal mice (ICR) skin after 6 hours of intravenous injection of [125I]-16(IMPY); format: ADME, organism-based, Zone of skin; settings: in vivo; how it was run: as §1
[23] = tested on: Mus musculus; assay: Biodistribution of radioactivity in normal mice (ICR) muscle after 30 minutes of intravenous injection of [125I]-16(IMPY); format: ADME, organism-based, Muscle tissue; settings: in vivo, 0.5 h; how it was run: as §1
[24] = tested on: Mus musculus; assay: Biodistribution of radioactivity in normal mice (ICR) muscle after 2 minutes of intravenous injection of [125I]-16(IMPY); format: ADME, organism-based, Muscle tissue; settings: in vivo; how it was run: as §1
[25] = tested on: Mus musculus; assay: Biodistribution of radioactivity in normal mice (ICR) brain after 2 minutes of intravenous injection of [125I]-16(IMPY); format: ADME, organism-based; settings: in vivo; how it was run: as §1
[26] = tested on: Mus musculus; assay: Biodistribution of radioactivity in normal mice (ICR) heart after 2 hours of intravenous injection of [125I]-16(IMPY); format: ADME, organism-based; settings: in vivo; how it was run: as §1
[27] = tested on: Mus musculus; assay: Biodistribution of radioactivity in normal mice (ICR) heart after 6 hours of intravenous injection of [125I]-16(IMPY); format: ADME, organism-based; settings: in vivo; how it was run: as §1

Q: What does the source list for `CN(C)c1ccc(-c2cn3cc(I)ccc3n2)cc1`?
A: Dose/organ [1]: 5.88%; Dose/organ [2]: 0.79%; Dose/organ [3]: 0.21%; Dose/organ [4]: 1.46%; Dose/organ [5]: 0.26%; Dose/organ [6]: 0.05%; Dose/organ [7]: 0.08%; Dose/organ [8]: 0.2%; Dose/organ [9]: 1.82%; Dose/organ [10]: 0.14%; Dose/organ [11]: 0.06%; Dose/organ [12]: 2.44%; Dose/organ [13]: 0.53%; Dose/organ [14]: 5.03%; Dose/organ [15]: 0.12%; Dose/organ [16]: 0.04%; Dose/organ [17]: 0.12%; Dose/organ [18]: 0.31%; Dose/organ [19]: 0.05%; Dose/organ [20]: 6.41%; Dose/organ [21]: 1.54%; Dose/organ [22]: 2.19%; Dose/organ [23]: 6.08%; Dose/organ [24]: 13.8%; Dose/organ [25]: 2.88%; Dose/organ [26]: 0.08%; Dose/organ [27]: 0.04%

— ChEMBL document CHEMBL1145100, “Structure-activity relationship of imidazo[1,2-a]pyridines as ligands for detecting beta-amyloid plaques in the brain” (J Med Chem, 2003)
